ChEMBL document CHEMBL4396878, “Mechanisms of Specific versus Nonspecific Interactions of Aggregation-Prone Inhibitors and Attenuators” (J Med Chem, 2019)
Blank lines part the entries; values can stand above or below the molecule they belong to. The source made the active and inactive calls. The calls are words filed in the database; no cut-off is given here.

Columns and labels:
[1] = Binding affinity to Triton-X 100 assessed as change in chemical shift at 100 uM by 1H-NMR spectra analysis
[2] = Aggregation property of the compound in NMR buffer assessed as aggregate size at 500 uM by dynamic light scattering analysis; assay type: physicochemical
Outline: (§1)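 Dynamic light scattering in NMR buffer, samples filtered through 0.22 μm and centrifuged 5 min at 13 500 rpm before measurement. Autocorrelation accumulated 150 s at a 173° scattering angle, in replicates of 3–5, with water viscosity used in analysis; intensity or volume size distributions reported.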

[3] = Aggregation property of the compound in NMR buffer assessed as diameter of aggregate at 500 uM by dynamic light scattering analysis; assay type: physicochemical; outline: as §1
[4] = Aggregation property of the compound in NMR buffer assessed as amorphous morphology at 200 uM by uranyl acetate staining-based transmission electron microscopic analysis; assay type: physicochemical
[5] = Aggregation property of the compound assessed as shift in peak width by 1H-NMR analysis; assay type: physicochemical
Outline: (§2)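 Line widths, chemical shifts and peak intensities tracked; CAC taken as the concentration where intensities deviate from linear dependence, or, for line width, the minimal concentration that increases peak width.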

[6] = Aggregation property of the compound assessed as change in chemical shift by 1H-NMR analysis; assay type: physicochemical; outline: as §2
[7] = Aggregation property of the compound assessed as change in peak intensity by measuring concentration at which peak intensities deviated from the linear correlation by 1H-NMR analysis; assay type: physicochemical; outline: as §2
[8] = Aggregation property of the compound assessed as change in saturation transfer at 100 uM irradiated at 8.61 ppm by STD NMR spectra analysis; assay type: physicochemical
Outline: (§3)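 STD NMR, saturation by a train of 40 Gaussian pulses of 50 ms each; selective on-resonance irradiation at the stated ppm (TX at 7.48 ppm), off-resonance at 30 ppm, interleaved and subtracted by phase cycling. 32K points, 16 ppm width centred at 4.7 ppm, 256 scans, 16 dummy scans, 0.1 s recycle delay (~15 min); 3 Hz exponential line broadening.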

Albumin [9] = biological target: T1, Albumin (Homo sapiens, UniProt P02768); experiment: Binding affinity to human serum albumin assessed as line broadening at 200 uM by 1D 1H NMR analysis
Albumin [10] = biological target: T1, Albumin; experiment: Displacement of [13C]oleic acid from human serum albumin by CH-HSQC spectra analysis
Outline: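 Fatty-acid-free recombinant HSA at 250 μM in sodium phosphate buffer (20 mM NaPO4, pH 7.6, 50 mM NaCl, D2O), 37 °C for 30 min. 13C-oleic acid (100 mM stock in DMSO-d6, warmed to 50 °C for 10 min) added to 1.5 mM, then 2 h at 37 °C. CH-HSQC at 298 K; loss of site-specific cross-peaks A–H scored.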

Albumin [11] = biological target: T1, Albumin; experiment: Displacement of dansylated arginine from human serum albumin at <150 uM by fluorescence assay
Outline: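 Competition of ligand against 100 μM dansyl-arginine (Sudlow site 1, 1:1 stoichiometry) bound to 2.5 μM HSA. Excitation 370 nm, emission 460 nm. Apparent Kd fitted by Wang's method using least squares, assuming no other ligand sites on HSA, so treated as a maximum apparent value.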

Albumin [12] = biological target: T1, Albumin; experiment: Displacement of dansylated phenylalanine from human serum albumin at <150 uM by fluorescence assay
Outline: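 Competition of ligand against 100 μM dansyl-phenylalanine (binds Sudlow sites 1 and 2) bound to 2.5 μM HSA. Excitation 370 nm, emission 480 nm. Fractional saturation modelled with two sites, free HSA assumed negligible; least-squares fit with no further ESI sites, giving maximum apparent dissociation constants.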

Albumin [13] = biological target: T1, Albumin; experiment: Displacement of ANS from human serum albumin at <150 uM by fluorescence assay
Outline: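 Fluorescence competition: 2.5 μM HSA with 5 or 100 μM ANS, ligand added over a concentration range. Excitation 360 nm; emission read at 460 and 480 nm to check for blue shift. Signal normalized between ANS alone (minimum) and HSA:ANS (maximum).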

[14] = Aggregation property of the compound in NMR buffer at 50 to 250 uM by surface plasmon resonance analysis; assay type: physicochemical
Outline: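 SPR on a nonfunctionalized gold nanoparticle sensor; samples in NMR buffer with DMSO at 1.25%, injected at 33 μL/min alongside matched DMSO controls (with HSA where present, 25 μM), in duplicate. Surface regenerated only after HSA-containing injections.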

Albumin [15] = biological target: T1, Albumin; experiment: Binding affinity to human serum albumin assessed as inhibition of compound aggregation at 500 uM by dynamic light scattering analysis; outline: as §1
[16] = biological target: T2, Rap guanine nucleotide exchange factor 3 (Homo sapiens, UniProt O95398); experiment: Binding affinity to human EPAC1 cAMP binding domain (149 to 318 residues) by [15N-1H]HSQC spectroscopic analysis
T2 sequence (O95398 whole entry): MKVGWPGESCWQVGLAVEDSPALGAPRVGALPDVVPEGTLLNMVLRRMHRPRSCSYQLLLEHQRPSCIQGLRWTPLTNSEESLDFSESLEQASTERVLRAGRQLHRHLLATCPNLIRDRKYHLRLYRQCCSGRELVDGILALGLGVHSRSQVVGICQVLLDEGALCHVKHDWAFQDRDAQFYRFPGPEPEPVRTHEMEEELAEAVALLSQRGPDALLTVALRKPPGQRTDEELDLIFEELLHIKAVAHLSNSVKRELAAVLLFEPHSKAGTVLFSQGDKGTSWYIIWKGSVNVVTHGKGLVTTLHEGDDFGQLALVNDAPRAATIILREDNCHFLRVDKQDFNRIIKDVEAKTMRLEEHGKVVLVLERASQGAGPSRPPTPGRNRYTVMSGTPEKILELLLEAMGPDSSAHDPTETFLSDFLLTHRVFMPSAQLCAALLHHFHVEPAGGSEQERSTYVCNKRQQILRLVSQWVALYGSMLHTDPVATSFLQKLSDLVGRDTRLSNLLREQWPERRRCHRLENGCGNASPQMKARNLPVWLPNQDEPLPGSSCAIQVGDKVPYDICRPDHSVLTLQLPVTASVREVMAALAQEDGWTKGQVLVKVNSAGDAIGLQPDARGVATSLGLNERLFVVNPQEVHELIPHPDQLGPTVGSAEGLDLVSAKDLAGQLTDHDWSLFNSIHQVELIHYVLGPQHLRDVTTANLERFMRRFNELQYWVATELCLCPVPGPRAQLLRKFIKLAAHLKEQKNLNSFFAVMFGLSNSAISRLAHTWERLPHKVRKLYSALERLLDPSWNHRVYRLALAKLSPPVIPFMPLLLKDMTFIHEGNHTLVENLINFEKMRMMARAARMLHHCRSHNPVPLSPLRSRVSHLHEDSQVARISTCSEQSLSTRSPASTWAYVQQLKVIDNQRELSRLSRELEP

[17] = biological target: T2, Rap guanine nucleotide exchange factor 3; experiment: Binding affinity to human EPAC1 cAMP binding domain (149 to 318 residues) in presence of human serum albumin by [15N-1H]HSQC spectroscopic analysis; details: read-out: Kd(app)
Outline: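 100 μM human EPAC1 CBD (149–318) in NMR buffer (Tris pH 7.6) was titrated with inhibitor in the presence of globulin- and fatty-acid-free human serum albumin at stated stoichiometric ratios. Chemical shift differences and peak intensities normalised to ligand-free sample (I/I0, averaged over residues) were tracked. Errors came from propagated signal-to-noise.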

[18] = Binding affinity to Triton-X 100 assessed as peak intensity loss at 150 uM by 1H-NMR spectra analysis
[19] = Binding affinity to Triton-X 100 assessed as change in chemical shift at 150 uM by 1H-NMR spectra analysis
[20] = Binding affinity to Triton-X 100 assessed as line broadening at 150 uM by 1H-NMR spectra analysis
[21] = Binding affinity to Triton-X 100 assessed as line broadening at 150 uM by 1H-NMR analysis
[22] = Binding affinity to Triton-X 100 assessed as intra-molecular cross relaxation at 500 uM by NOESY spectra analysis
Outline: (§4)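 2D NOESY and ROESY of 100 μM ESI with 0.025% Triton X-100 or 500 μM ESI with 0.05% Triton X-100; 2K × 512 complex points, 12 ppm spectral width centred at 4.7 ppm, intra- and intermolecular cross-peaks mapped.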

[23] = Binding affinity to Triton-X 100 assessed as peak size of aggregate at 1:2 ratio of Triton-X 100 to compound by dynamic light scattering analysis; outline: as §1
[24] = Binding affinity to Triton-X 100 assessed as peak size of aggregate at 1:1 ratio of Triton-X 100 to compound by dynamic light scattering analysis; outline: as §1
[25] = Binding affinity to Triton-X 100 at 500 uM measured after 14 hrs by NOESY spectra analysis; outline: as §4
[26] = Binding affinity to Triton-X 100 assessed as inter-molecular cross relaxation at 500 uM by NOESY spectra analysis; outline: as §4
[27] = Binding affinity to Triton-X 100 assessed as inter-molecular saturation transfer at 500 uM at 8.61 ppm by STD spectra analysis; outline: as §3
[28] = Binding affinity to Triton-X 100 assessed as intra-molecular saturation transfer at 500 uM at 8.61 ppm by STD spectra analysis; outline: as §3
[29] = Binding affinity to Triton-X 100 assessed as compound-complex formation at 500 uM by NOESY spectra analysis; outline: as §4

T1 sequence (P02768 whole entry): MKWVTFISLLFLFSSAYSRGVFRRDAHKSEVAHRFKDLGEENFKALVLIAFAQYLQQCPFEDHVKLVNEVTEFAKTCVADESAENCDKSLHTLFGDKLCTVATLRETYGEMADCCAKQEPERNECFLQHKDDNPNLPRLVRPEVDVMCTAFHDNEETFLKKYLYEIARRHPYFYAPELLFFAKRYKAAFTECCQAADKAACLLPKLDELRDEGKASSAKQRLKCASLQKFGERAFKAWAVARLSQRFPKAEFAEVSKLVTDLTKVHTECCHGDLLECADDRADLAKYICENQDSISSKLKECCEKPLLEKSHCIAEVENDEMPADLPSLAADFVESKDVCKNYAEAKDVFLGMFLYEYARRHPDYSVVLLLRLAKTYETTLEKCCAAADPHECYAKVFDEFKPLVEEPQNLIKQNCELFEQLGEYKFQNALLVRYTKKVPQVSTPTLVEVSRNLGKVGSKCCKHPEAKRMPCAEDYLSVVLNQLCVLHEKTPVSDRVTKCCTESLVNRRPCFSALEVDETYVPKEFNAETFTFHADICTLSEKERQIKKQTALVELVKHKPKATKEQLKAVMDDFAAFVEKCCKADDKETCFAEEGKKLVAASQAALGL

SMILES: C[C@@H]1CCc2c(cc(Br)c(F)c2Br)N1C=O [listing 1 of 2 here]
Activity [2]: 90 to 600 nm
Activity [3]: 250 nm
Activity [4]: Active
Activity [5]: Not Active
Activity [6]: Not Active
Activity [7]: 150 µM
Activity [8]: Not Active
Activity (Albumin [9]): Active
Activity (Albumin [10]): Active
Activity (Albumin [11]): Not Active
Activity (Albumin [12]): Not Active
Activity (Albumin [13]): Not Active
Activity [14]: Not Active
inhibition (INH) (Albumin [15]): Active
Kd [16]: 124 to 184 µM
Kd [17]: 757 to 1980 µM

SMILES: Clc1ccc(COC(Cn2ccnc2)c2ccc(Cl)cc2Cl)c(Cl)c1 (stereo not given)
Activity [18]: Active
Activity [19]: Active
Activity [20]: Active
Activity [21]: Active

SMILES: O=S(=O)(O)c1cccc2cccc(Nc3ccccc3)c12
Activity [19]: Active
Activity [20]: Active

SMILES: COC(=O)C1=C(C)NC(C)=C(C(=O)OCCN(C)Cc2ccccc2)C1c1cccc([N+](=O)[O-])c1 (stereo not given)
Activity [18]: Active
Activity [19]: Active
Activity [20]: Active

SMILES: C[C@@H]1CCc2c(cc(Br)c(F)c2Br)N1C=O [listing 2 of 2 here]
Activity [22]: Active
Activity [23]: 70 nm
Activity [24]: 10 nm
Activity [25]: inactive
Activity [26]: Active
Activity [27]: Active
Activity [28]: Active
Activity [29]: Active

SMILES: O=C(OCc1ccccc1)c1ccccc1
Activity [18]: Active
Activity [19]: Active
Activity [20]: Active

More lines, now with the values ahead:

Activity [1]: < 0.34 ppm
SMILES: C[C@@H]1CCc2c(cc(Br)c(F)c2Br)N1C=O (stereo in doubt; cis)

Activity [1]: 0.02 ppm
SMILES: C[C@@H]1CCc2c(cc(Br)c(F)c2Br)N1C=O (stereo in doubt; trans)

Activity [19]: Active
Activity [20]: Active
SMILES: O=C(O)c1cc(-c2ccc(F)cc2F)ccc1O

Activity [18]: Active
Activity [19]: Active
Activity [20]: Active
SMILES: Clc1ccccc1C(c1ccccc1)(c1ccccc1)n1ccnc1

Activity [19]: inactive
Activity [20]: inactive
SMILES: Nc1nnc(-c2cccc(Cl)c2Cl)c(N)n1
